In ChEMBL document CHEMBL4118107, “Synthesis and Biological Evaluation of ( E)-4-Hydroxy-3-methylbut-2-enyl Phosphate (HMBP) Aryloxy Triester Phosphoramidate Prodrugs as Activators of Vγ9/Vδ2 T-Cell Immune Responses” (J Med Chem, 2018):
Activity calls are given as the source filed them. The calls are words filed in the database; no cut-off is given here.

Assays:
Homo sapiens = organism: Homo sapiens; assay: Upregulation of CD69/CD25 levels in human CD8-positive T cells expressing alpha-beta TCR; format: functional, cell-based
Summary of the method: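 Healthy-donor human PBMC incubated 18 h with medium or compound (range up to 100 μM). CD3+ CD8+ αβ T cells were gated and analysed by flow cytometry for cell-surface CD69 and CD25 upregulation.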

[1] = target: T1, Butyrophilin subfamily 3 member A1 (Homo sapiens, UniProt O00481); assay: Binding affinity to butyrophilin 3A1 in human Vgamma9/Vdelta2 T-cells assessed as activation of Vgamma9/Vdelta2 T-cells by upregulation of CD69 and CD25 after 18 hrs
Summary of the method: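 Healthy-donor PBMC incubated 18 h with medium or titrated compound (up to 100 μM). TCR Vγ9+/Vδ2+ cells were gated and scored by flow cytometry for surface CD69 and CD25 upregulation versus medium control.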

[2] = target: T1, Butyrophilin subfamily 3 member A1; assay: Binding affinity to butyrophilin 3A1 in human Vgamma9/Vdelta2 T-cells assessed as activation of Vgamma9/Vdelta2 T-cells by measuring levels of CD69 and CD25 at 10 uM after 18 hrs relative to control
Summary of the method: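 Human PBMC from healthy donors incubated 18 h with medium or compound (titrations up to 100 μM). Vγ9/Vδ2 T cells gated by TCR Vγ9 and Vδ2 expression. Surface CD69 and CD25 upregulation measured by flow staining and compared with medium control. n = 4–5 donors.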
Target sequence in this assay (O00481 30-513 limits assumed): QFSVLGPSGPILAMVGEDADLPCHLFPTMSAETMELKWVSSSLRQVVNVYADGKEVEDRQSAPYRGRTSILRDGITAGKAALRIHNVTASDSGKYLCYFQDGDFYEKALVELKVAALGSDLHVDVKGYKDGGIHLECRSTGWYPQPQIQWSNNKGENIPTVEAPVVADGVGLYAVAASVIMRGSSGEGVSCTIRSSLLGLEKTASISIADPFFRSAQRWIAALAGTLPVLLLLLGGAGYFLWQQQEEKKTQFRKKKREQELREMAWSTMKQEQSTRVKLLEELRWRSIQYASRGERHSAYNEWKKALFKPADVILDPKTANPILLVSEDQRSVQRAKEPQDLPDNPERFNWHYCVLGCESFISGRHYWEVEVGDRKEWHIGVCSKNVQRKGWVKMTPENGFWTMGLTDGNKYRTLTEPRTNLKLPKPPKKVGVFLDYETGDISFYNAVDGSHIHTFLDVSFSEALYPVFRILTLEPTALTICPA

[3] = target: T1, Butyrophilin subfamily 3 member A1; assay: Binding affinity to butyrophilin 3A1 in human Vgamma9/Vdelta2 T-cells assessed as activation of Vgamma9/Vdelta2 T-cell-mediated lysis of human T24 cells preincubated for 4 hrs followed by compound washout measured after 18 hrs
Summary of the method: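 T24 urinary bladder carcinoma cells (target) pulsed 4 h with 10 nM prodrug, medium, or 10 μM zoledronate. They were then cocultured 18 h with in vitro expanded Vγ9/Vδ2 T cells (effector) across target/effector ratios. Specific killing was scored by amine-reactive dead cell marker staining. Summary is at 1:10 target/effector, mean ± SD, n = 2, with one-way ANOVA.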
Target sequence in this assay (O00481 30-513 limits assumed): as above

[4] = target: T1, Butyrophilin subfamily 3 member A1; assay: Binding affinity to butyrophilin 3A1 in human Vgamma9/Vdelta2 T-cells assessed as activation of Vgamma9/Vdelta2 T-cells by measuring levels of CD69 and CD25 at 0.1 uM after 18 hrs relative to control
Summary of the method: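 Healthy-donor PBMC incubated 18 h with medium or titrated compound (up to 100 μM). TCR Vγ9+/Vδ2+ cells were gated and scored by flow cytometry for surface CD69 and CD25 upregulation versus medium control. EC50 was taken from titration curves, n = 4–5 donors.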
Target sequence in this assay (O00481 30-513 limits assumed): as above

[5] = target: T1, Butyrophilin subfamily 3 member A1; assay: Ratio of ED50 for binding affinity to butyrophilin 3A1 in human Vgamma9/Vdelta2 T-cells for Vgamma9/Vdelta2 T-cell-mediated lysis of human T24 cells to EC50 for binding affinity to butyrophilin 3A1 for activation of Vgamma9/Vdelta2 T-cells
Target sequence in this assay (O00481 30-513 limits assumed): as above

[6] = target: T1, Butyrophilin subfamily 3 member A1; assay: Potency index, ratio of zoledronate EC50 to test compound EC50 for binding affinity to butyrophilin 3A1 in human Vgamma9/Vdelta2 T-cells assessed as activation of Vgamma9/Vdelta2 T-cells by upregulation of CD69 and CD25
Target sequence in this assay (O00481 30-513 limits assumed): as above

Compound | Activity (Homo sapiens) | EC50 [1] [µM] | Activity [2] [%] | ED50 [3] [µM] | Activity [1] | Activity [4] [%] | Ratio [5] | Ratio EC50 [6]
O=P(O)(O)C(O)(Cn1ccnc1)P(=O)(O)O [ZOLEDRONIC ACID] | inactive | 0.487 | 39.2 | > 100 |  |  |  | 
C/C(=C\CO)CO[Si](C)(C)C(C)(C)C |  |  |  |  | inactive |  |  | 
C/C(=C\COP(=O)(N[C@@H](C)C(=O)OC(C)C)Oc1ccccc1)CO[Si](C)(C)C(C)(C)C (some centres not stated) | inactive | 0.0106 |  | 83.2 |  | 31 | 7830 | 
C/C(=C\COP(=O)(O)OP(=O)(O)O)CO | inactive |  |  | > 100 |  |  |  | 
COC(=O)[C@H](C)NP(=O)(OC/C=C(\C)CO[Si](C)(C)C(C)(C)C)Oc1ccccc1 (some centres not stated) | inactive | 0.00138 |  | 29.5 |  | 39 | 21400 | 
C/C(=C\COP(=O)(N[C@@H](C)C(=O)OCc1ccccc1)Oc1ccccc1)CO[Si](C)(C)C(C)(C)C (some centres not stated) | inactive | 0.00045 |  | 8.51 |  | 50.6 | 12900 | 1080
C/C(=C\COP(=O)(N[C@@H](C)C(=O)OC(C)(C)C)Oc1ccccc1)CO[Si](C)(C)C(C)(C)C (some centres not stated) | inactive | 0.00892 |  | > 100 |  | 29.9 |  | 
